Source: PubChem
A selection: hits, their analogues and other compounds. The true share with any hit is near 3.1%.
F508del corr – CFTR F508del correction in bronchial cells. CFBE cells, YFP halide quenching; stimulated with forskolin plus potentiator P3; % fluorescence drop versus neutral controls. activity (quench increase), % at 7.58 µM. 350,000 compounds, 0.36% hits. AID 720511;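 active = mean added fluorescence quench of at least 8% versus neutral control, with both replicates also reaching 8%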;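 also: cells transiently co-express mutant CFTR-F508del with the halide-sensitive YFP; corrector assay measuring rescue of mutant channel to the surface after 24 h compound exposure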
S100A4 inh HTS – S100A4-myosin IIA interaction inhibition. P26447. S100A4/TAMRA-MyoIIA peptide fluorescence polarization. inhibition, % at 10.7 µM. 360,000 compounds, 0.14% hits. AID 652163;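 active = mean inhibition of at least 70% across replicates, with every replicate also reaching that level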
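Compound dosing: one dose per compound; test system: human S100A4 monomer with TAMRA-labelled myosin IIA peptide; probe or stimulus: TAMRA-labelled myosin IIA heavy-chain peptide probe, 5 nM; medium: HEPES buffer with Ca2+, pH 7.2; schedule: 5 min incubation before reading; benchmarks: neutral control DMSO, positive control TFP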
Ecoli rRNA inh – inhibits bacterial ribosomal RNA function over humanized ribosomes. E. coli WT GFP vs humanized-ribosome RFP mutants, fluorescence, 24 h; active compounds read low; DMSO median 0, no signal -100. GFP signal change (wild-type ribosome), % (concentration not given with the values). 350,000 compounds, 1.6% hits. AID 720706;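 active = significant combined selectivity score with lowered wild-type GFP, culture density cut under 30%, mutant RFP and density less affected; inactive = any of these conditions unmet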
SIRT5 block – sirtuin-5 (human) deacylase inhibition; Purified SirT5, succinyl-peptide AMC, trypsin-coupled fluorescence; 330,000 compounds, 1.1% hits; inhibition, % at 15 µM; Q9NXA8; AID 652115; in the data active = inhibition above about 15%
ERAP1 HTS inh – ERAP1 (human) enzyme inhibition. recombinant ERAP1, Leu-AMC fluorescence, 60 min. AID 652197. inhibition, % at 10.7 µM. Q9NZ08. 340,000 compounds, 0.15% hits;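 active = mean replicate inhibition of at least 30%, or all replicates individually reaching that 30% level; inactive = mean below 30% and not every replicate reaching it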;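 also: 0% = neutral control wells and 100% = L-leucinethiol positive control wells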
Starred values were filed as active, the others as inactive; . = not tested or not shown.

SMILES	F508del corr	S100A4 inh HTS	Ecoli rRNA inh	SIRT5 block	ERAP1 HTS inh
O=C(N/N=C/c1cc(Br)c(O)c(Br)c1)C1CC1	0	2	-8	-4	3
Cc1ccc(C(=O)Nc2scc(-c3ccccc3)c2C(=O)O)cc1	-4	-5	-35	0	.
CCn1c(=O)c(-c2cc(=O)[nH][nH]2)c(O)c2ccccc21	1	-5	-9	12	-5
COc1ccccc1S(=O)(=O)N1CC[C@@H]2[C@@H](CO)N(C)c3ccc(-c4ccc(F)cc4)cc3[C@@H]21	12*	14	3	.	0
O=C(NCC[C@H]1CC[C@@H](NS(=O)(=O)c2ccc(F)cc2)[C@@H](CO)O1)Nc1ccc(F)cc1	1	-2	-5	-5	2
CCOC(=O)C1(CCCc2ccccc2)CCN(C2CCN(C(C)=O)CC2)CC1	2	-14	4	18*	.
C[C@H]1CN([C@@H](C)CO)C(=O)c2cc(NC(=O)Cc3ccccc3)ccc2O[C@@H]1CN(C)Cc1ccccc1	3	-23	1	1	2
CCOc1ccc2nc(SCC3CC3(Cl)Cl)[nH]c2c1 (stereo unspecified)	1	-3	-45	-3	-1
CCN1C(=O)[C@H]2[C@H]3CN=C(SCc4ccc(C#N)cc4)N3[C@@](CC)(C(=O)OC)[C@H]2C1=O	2	1	4	-4	7
CC1=C(C(=O)OC2CCCCCCC2)C(c2cccc(O)c2)NC(=O)N1 (stereo unspecified)	-1	-3	-33*	3	3
COCC(=O)N1CC(=O)N2[C@H](CO)[C@@H](c3ccc(C#CC(C)C)cc3)[C@H]2C1	-3	-14	7	1	1
Cc1ccc(S(=O)(=O)N(C)CC(=O)N2CCN(Cc3ccc4c(c3)OCO4)CC2)cc1	4	0	11	30*	2
CCN(CC)c1c([N+](=O)[O-])c(=O)n(CC)c2ccccc12	1	-1	-35*	-5	0
Oc1ccc(-c2nccc(-c3ccc(Cl)cc3Cl)n2)cc1	-1	1	-22	18*	-1
COc1ccc(S(=O)(=O)Nc2ccc3c(c2)C(=O)N([C@H](C)CO)C[C@H](C)[C@H](CN(C)S(=O)(=O)c2ccccc2)OCCCC[C@H](C)O3)cc1	2	-2	0	17*	-4
COc1cccc(C#Cc2ccc3c(c2)[C@H]2[C@H](CCN2C(=O)Cc2ccccc2)[C@@H](CO)N3C)c1	.	.	4	.	.
CC(C)c1cccc(C(C)C)c1NC(=S)Nc1cccc(Cl)c1	1	4	-26*	-4	2
CO[C@@H]1CN(C)C(=O)c2cc(NC(=O)NC(C)C)ccc2OC[C@@H](C)N(C)C[C@H]1C	-1	-114	0	1	0
O=C(Nc1ccc2c(c1)[C@H]1C[C@@H](CC(=O)N3CCc4ccccc4C3)O[C@@H](CO)[C@H]1O2)C1CCC1	-1	-3	-6	1	0
CO[C@H]1CN(C)C(=O)c2ccc(NC(=O)Nc3ccccc3)cc2OC[C@@H](C)N(C(=O)CN(C)C)C[C@@H]1C	-1	.	3	.	.
Cc1c(C(=O)N/N=C/c2c(O)ccc3ccccc23)nnn1-c1nonc1N	14*	0	7	-1	-1
Cc1cc(NC(=O)c2ccno2)no1	0	-1	4	19*	-1
CCOC(=O)C1(C)CCN1C(=O)c1cccc(Cl)c1 (stereo unspecified)	-2	4	31	32*	-2
CC(C)n1nnnc1C1c2ccccc2C(=O)N1CCc1ccccc1F (stereo unspecified)	1	-2	17	1	.
